Screening results deposited in PubChem BioAssay by several laboratories.
The list is not random: actives were taken first. Their share in the collection is about 2%.
Diaph act CS = counter-screen for diaphorase-based assays: diaphorase activators and chemical reducers. Diaphorase/resazurin coupled assay, resorufin fluorescence, 16 min; hits give high values; 1 = vehicle wells, 0 = NADH-free wells. activation factor at 20 µM. actives 0.005% (n = 190,000). AID 1229;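 active means diaphorase activity raised at least twofold by the compound at 20 µM; inactive means activation factor below 2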
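Measured by – red resorufin fluorescence at 544/590 nm excitation/emission · Test system – Clostridium kluyveri diaphorase, purified enzyme · Incubation – reaction time 16 min, room temperature · Buffer or medium – 50 mM HEPES pH 7.4 with 4.542 mM MgCl2, 0.005% Tween 20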
Hck Nef HTS = inhibitors of human Hck kinase activated by Nef. P08631. Recombinant Hck-YEEI plus Nef, Z-Lyte FRET kinase assay. inhibition, % at 20 µM. actives 0.68% (n = 220,000);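 active means Hck-Nef kinase inhibition above about 50%, limit read from the data; inactive means inhibition below that limit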;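 further: 0% = DMSO with Hck plus Nef and 100% = Hck alone without Nef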
Target sequence (P08631 whole entry, looked up): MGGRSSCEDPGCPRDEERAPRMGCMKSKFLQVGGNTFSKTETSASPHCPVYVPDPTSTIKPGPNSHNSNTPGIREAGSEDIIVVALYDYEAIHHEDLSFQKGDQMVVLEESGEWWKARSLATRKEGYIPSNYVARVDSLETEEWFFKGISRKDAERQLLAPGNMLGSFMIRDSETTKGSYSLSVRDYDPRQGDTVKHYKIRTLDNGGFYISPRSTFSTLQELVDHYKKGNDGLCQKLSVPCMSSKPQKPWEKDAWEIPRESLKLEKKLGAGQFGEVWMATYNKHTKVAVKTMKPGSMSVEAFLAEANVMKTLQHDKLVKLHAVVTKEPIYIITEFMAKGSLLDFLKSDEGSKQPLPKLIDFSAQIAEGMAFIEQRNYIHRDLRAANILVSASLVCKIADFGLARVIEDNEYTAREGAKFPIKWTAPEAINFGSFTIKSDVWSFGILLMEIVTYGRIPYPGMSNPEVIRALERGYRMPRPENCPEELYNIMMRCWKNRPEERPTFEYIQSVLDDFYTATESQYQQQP
14-3-3 Bad PPI = disrupts binding of bovine 14-3-3 zeta to phospho-Bad peptide | inhibition, % at 21.7 µM | actives 0.71% (n = 220,000) | AID 781 | TR-FRET 14-3-3zeta/Dy647-pBad peptide displacement, 1 h | P63103;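 active means inhibition above about 70%, limit read from the data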;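 further: 0% = full 14-3-3 plus peptide FRET controls and 100% = background without 14-3-3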
NCF1 inh = inhibitors of human p47phox binding; P14598; p47phox/p22phox peptide binding, fluorescence polarization, 2 h; inhibition, % at 24.7 µM; actives 0.53% (n = 220,000); AID 1274;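 further: 0% = p47phox with labelled peptide and 100% = labelled peptide alone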
eIF4E-4G inh = eIF4E/eIF4G interaction inhibition in translation initiation. P63073+Q04637. TR-FRET eIF4E-eIF4GI(517-606) binding, 2 h. inhibition, % at 21.7 µM. actives 0.37% (n = 220,000);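 further: 0% = full FRET control wells and 100% = background wells lacking eIF4GI fragment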
* marks the source's active call; other numbers are inactive results; x = not tested or not shown; + = active, no number; [ ] = another dose, or the depositor's remark.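 How the source made its calls, unless noted: active means inhibition above about 30% (limit read from the data); inactive means the rest.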

SMILES	Diaph act CS	Hck Nef HTS	14-3-3 Bad PPI	NCF1 inh	eIF4E-4G inh
Cc1cc(NS(=O)(=O)c2ccc(Cl)cc2)nn1CC(=O)NCc1ccco1	1	4	1	55*	-2
CC(=O)c1cnc(N(C)C)s1	1.1	16	-2	-4	3
Cc1cccc(C(=O)NC2=NCCS2)c1	1	76*	-6	-5	-2
CC(=O)N1CCN(Cc2nc3cc(NC(=O)Nc4ccccc4)ccc3n2C)CC1	0.9	3	-5	-19	4
CN1C=CC(=CC=C2C=CC(=O)C=C2)C=C1	x	-41	-11	-41	-1
COc1ccc(-c2nnc3n2-c2ccccc2SC3)cc1OC	0.9	-1	78*	-5	-5
Cc1nc(Cl)nc(N(C)c2ccccc2)c1[N+](=O)[O-]	x	-5	2	-8	0
O=C1Nc2ccccc2C1=Nc1ccc(S(=O)(=O)Nc2nccs2)cc1	x	67*	1	-4	-1
CN(C)Cc1nc2ccccc2c(=O)n1Cc1nc(-c2cccc([N+](=O)[O-])c2)cs1	1	18	98*	2	0
c1ccc(Cc2ccc(OCCn3cncn3)cc2)cc1	0.9	1	-1	-7	15
CCN(CC)c1ccc2cc(C(N)=O)c(=O)oc2c1	1	123*	-2	-10	-1
COc1ccc(-c2csc(NC(=O)c3ccco3)n2)cc1	1	7	8	-25	5
CCN(CC)c1nc2cc(C)ccc2cc1/C=C(\C#N)C(N)=O	0.8	-25	-10	-18	3
CCc1c(C)c2cc(Cl)c(O)c(CN(CC)CC)c2oc1=O	0.9	115*	6	2	7
CC1CCc2c(sc3ncnc(NCCN4CCOCC4)c23)C1 (configuration not stated)	x	29	-2	-15	51*
CC(/C=C1\SC(=S)N(C(C(=O)O)c2ccccc2)C1=O)=C\c1ccccc1 (configuration not stated)	x	75*	11	-11	2
O=C(NCc1cn(-c2ccccc2)nc1-c1ccccc1)c1cccc([N+](=O)[O-])c1	0.8	-1	-3	-8	3
CCN(Cc1ccccc1)Cc1nnnn1Cc1ccccc1	0.8	-6	-12	3	2
O=C(O)CSc1ccccn1	0.9	-1	9	-8	33*
CN1CCCN(C(=O)c2cc(-c3cccc4ccccc34)nc3ccccc23)CC1	x	12	-4	-7	-4
CCOc1cc(N2CCOCC2)c(OCC)cc1NC(=O)COC(=O)[C@@H]1CCCN1S(=O)(=O)c1ccccc1F	0.8	24	-10	4	0
Cc1ccc(C)c(-n2c(=O)c(C#N)cc3c(=O)n4ccccc4nc32)c1	0.9	+	-7	-16	-2
CC(C)(C)c1ccc(OCC(=O)NNC(=O)CCc2ccccc2)cc1	0.9	-1	0	61*	-1
CC(=O)Nc1ccc(S(=O)(=O)Nc2nc3ccccc3nc2Nc2ccc(O)cc2)cc1	x	13	-2	-12	0
CSc1nc(SCC(=O)O)c2sc3nc(-c4ccccc4)c4c(c3c2n1)CCC4	x	-52	87*	-8	57*
SMILES	Diaph act CS	Hck Nef HTS	14-3-3 Bad PPI	NCF1 inh	eIF4E-4G inh
Cc1ccc(NC(=O)CN2C(=O)S/C(=C\c3ccc(-c4cccc(C(=O)O)c4C)o3)C2=O)cc1C	-0.1	24	87*	-56	58*
Cc1ccc(S(=O)(=O)O/N=C2\CCCc3ccccc32)cc1	0.7	3	36	46*	-2
CCN1CCCC1CNCc1cccc(OC)c1OCc1ccc(F)cc1 (configuration not stated)	1	2	77*	23	-1
O=C(CSc1nnc2scc(-c3ccccc3)n12)Nc1nsc(-c2ccccc2)n1	0.9	9	69	45*	-7
CC(NS(=O)(=O)c1ccc(Cl)cc1)C(=O)NCCC1=CCCCC1 (configuration not stated)	0.8	8	-7	-6	3
COc1ccc(CN(CCCN2CCOCC2)C(=O)Nc2ccccc2)cc1OC	0.9	1	-11	2	-1
CNC(=S)Nc1cccc(C(=O)OC)c1	x	2	-4	-1	-1
COc1ccc(CC(=O)NNc2ncnc3c2cnn3Cc2ccccc2)cc1OC	x	14	4	-1	1
CN1CCN(CC(O)COc2ccc(C34CC5CC(CC(C5)C3)C4)cc2)CC1 (configuration not stated)	1.8	-27	-133	73*	-18
CCCNC(=O)c1c(N)n(-c2cccc(OC)c2)c2nc3ccccc3nc12	0.8	77*	-8	-16	3
CCc1ccccc1NC(=O)CSc1ccsc1[N+](=O)[O-]	0.9	5	-5	-2	8
CCOC(=O)C1(CCCc2ccccc2)CCN(C2CCN(C(C)=O)CC2)CC1	1	3	2	22	0
O=C(Nc1ccc(O)c(-c2nc3ccccc3s2)c1)c1cc(=O)c2ccccc2o1	1	25	76*	-54	12
O=c1c2ccccc2nc(COc2ccccc2)n1/N=C/c1cn[nH]c1-c1ccccc1	0.8	4	37	19	-1
COc1ccc(CN2CCC(C(=O)N3CCCC(C)C3)CC2)cc1OC (configuration not stated)	0.8	-3	7	-7	-3
CSc1nsc(SCC(=O)N2CCc3ccccc32)n1	1.1	-7	-5	-31	38*
S=C(Nc1ccccn1)NC1CCCC1	1	-7	-6	-10	-3
CC1(C)c2cc(Cl)ccc2-n2c1cc(O)c(-c1ccccc1)c2=O	x	20	1	-19	70*
CN1CCN(c2ccc(C(=O)c3cn(-c4ccc(F)c(Cl)c4)nn3)cc2)CC1	1.1	3	76*	13	-8
COc1ccccc1NC(=S)NCCSc1ccc(Cl)cc1	0.7	1	-16	-25	33*
O=C(CCC(=O)N1CCOCC1)c1ccc(F)cc1	0.9	8	0	-17	-1
COc1ccc(N(C)C(=O)c2oc(=O)c3ccccc3c2-c2ccc(C)cc2)c(OC)c1	x	-18	2	6	4
c1ccc(-c2ccccc2OCCOCCN2CCNCC2)cc1	0.7	18	27	-4	5
CCC(=O)c1cc2c(C)cc(=O)oc2c(C)c1OC	1	4	4	-10	2
CCCOc1c(Br)cc(C2C3=C(CCCC3=O)N(C)C3=C2C(=O)CCC3)cc1OC	0.8	54*	-4	-3	4
COC(=O)c1cc(-c2ccc(NC(C)=O)cc2)nc2ccccc12	0.8	11	-8	-18	-3
N#Cc1ccc(S(=O)(=O)N2CCc3[nH]c4ccc(F)cc4c3C2)cc1	x	18	-11	-13	-3
Cc1ccc(C2=N/C(=C\c3cccnc3)C(=O)O2)cc1	0.9	0	11	-3	-10
C=CCN1C=C2C(=O)C(C)(OC(=O)CC)C(=O)C=C2C=C1CCCC (configuration not stated)	x	20	-7	-13	97*
CN(C1CCCCC1)S(=O)(=O)c1ccc2c(c1)c(=O)c(C(=O)NCCN1CCCC1)cn2C	1.1	2	11	51*	5
